Measurements from ChEMBL document CHEMBL3085765, “The synthesis, antiviral, cytostatic and cytotoxic evaluation of a new series of acyclonucleotide analogues with a 1,2,3-triazole linker” (Eur J Med Chem, 2013).

Key:
Format in all cases: functional, cell-based
HeLa = test: Cytostatic activity against human HeLa cells after 3 days by coulter ZI particle counting analysis; settings: 72 h
Procedure, shortened: (§1)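 Cells seeded in 96-well plates and grown with or without serial dilutions of compound, 2 days for L1210 and 3 days for CEM and HeLa. IC50 taken as concentration inhibiting cell proliferation by 50%.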

L1210 = test: Cytostatic activity against mouse L1210 cells after 2 days by coulter ZI particle counting analysis; settings: L1210, 48 h; procedure, shortened: as §1
CCRF-CEM = test: Cytostatic activity against human CEM cells after 3 days by coulter ZI particle counting analysis; settings: 72 h; procedure, shortened: as §1

| SMILES | IC50 (HeLa) | IC50 (L1210) | IC50 (CCRF-CEM) |
| --- | --- | --- | --- |
| Cc1cn(Cc2cn(CCCCP(=O)(O)O)nn2)c(=O)[nH]c1=O | > 200 µM | > 200 µM | > 200 µM |
| CCOP(=O)(CCCCn1cc(Cn2cnc3cc(C)c(C)cc32)nn1)OCC | 172 µM | > 200 µM | 24.7 µM |
| Nc1ncnc2c1ncn2Cc1cn(CCCCP(=O)(O)O)nn1 | > 200 µM | > 200 µM | > 200 µM |
| O=c1ccn(Cc2cn(CCCCP(=O)(O)O)nn2)c(=O)[nH]1 | > 200 µM | > 200 µM | > 200 µM |
| Cn1c(=O)c2c(ncn2Cc2cn(CC(O)P(=O)(O)O)nn2)n(C)c1=O (centres undefined) | > 200 µM | > 200 µM | > 200 µM |
| CCOP(=O)(OCC)C(O)CCn1cc(Cn2ccc(=O)[nH]c2=O)nn1 (centres undefined) | > 200 µM | > 200 µM | > 200 µM |
| CCOP(=O)(OCC)C(O)CCn1cc(Cn2ccc(NC(C)=O)nc2=O)nn1 (centres undefined) | > 200 µM | > 200 µM | > 200 µM |
| CCOP(=O)(OCC)C(O)CCn1cc(Cn2c(=O)n(C(=O)c3ccccc3)c(=O)c3ccccc32)nn1 (centres undefined) | > 200 µM | > 200 µM | 70 µM |
| CCOP(=O)(OCC)C(O)CCn1cc(Cn2ncc(=O)[nH]c2=O)nn1 (centres undefined) | > 200 µM | > 200 µM | > 200 µM |
| CCOP(=O)(OCC)C(O)CCn1cc(Cn2c(Cl)nc3c2c(=O)n(C)c(=O)n3C)nn1 (centres undefined) | > 200 µM | > 200 µM | > 200 µM |
| CCOP(=O)(OCC)C(O)CCn1cc(Cn2c(=O)c3c(ncn3C)n(C)c2=O)nn1 (centres undefined) | > 200 µM | > 200 µM | > 200 µM |
| CCOP(=O)(OCC)C(O)CCn1cc(Cn2cnc3c2c(=O)n(C)c(=O)n3C)nn1 (centres undefined) | > 200 µM | > 200 µM | > 200 µM |
| CCOP(=O)(OCC)C(O)CCn1cc(Cn2cnc3cc(C)c(C)cc32)nn1 (centres undefined) | > 200 µM | > 200 µM | 163 µM |
| CCOP(=O)(OCC)C(O)CCn1cc(Cn2cc(C(C)=O)c3ccccc32)nn1 (centres undefined) | > 200 µM | 124 µM | 100 µM |
| CCOP(=O)(OCC)C(O)CCn1cc(Cn2ccccc2=O)nn1 (centres undefined) | > 200 µM | > 200 µM | > 200 µM |
| O=C(c1ccccc1)n1c(=O)c2ccccc2n(Cc2cn(CCCP(=O)(O)O)nn2)c1=O | > 200 µM | > 200 µM | > 200 µM |
| Cn1c(=O)c2c(nc(Cl)n2Cc2cn(CCCP(=O)(O)O)nn2)n(C)c1=O | > 200 µM | > 200 µM | > 200 µM |
| Cc1cc2ncn(Cc3cn(CCCP(=O)(O)O)nn3)c2cc1C | > 200 µM | > 200 µM | > 200 µM |
| O=C(c1ccccc1)n1c(=O)ccn(Cc2cn(CCCP(=O)(O)O)nn2)c1=O | > 200 µM | > 200 µM | > 200 µM |
| CCOP(=O)(CCCCn1cc(Cn2ccccc2=O)nn1)OCC | > 200 µM | > 200 µM | > 200 µM |
| CCOP(=O)(OCC)C(O)Cn1cc(Cn2c(=O)n(C(=O)c3ccccc3)c(=O)c3ccccc32)nn1 (centres undefined) | > 200 µM | > 200 µM | ≥ 77 µM |
| CCOP(=O)(OCC)C(O)Cn1cc(Cn2ncc(=O)[nH]c2=O)nn1 (centres undefined) | > 200 µM | > 200 µM | > 200 µM |
| CCOP(=O)(OCC)C(O)Cn1cc(Cn2c(Cl)nc3c2c(=O)n(C)c(=O)n3C)nn1 (centres undefined) | > 200 µM | > 200 µM | > 200 µM |

| SMILES | IC50 (HeLa) | IC50 (L1210) | IC50 (CCRF-CEM) |
| --- | --- | --- | --- |
| CCOP(=O)(OCC)C(O)Cn1cc(Cn2c(=O)c3c(ncn3C)n(C)c2=O)nn1 (centres undefined) | > 200 µM | > 200 µM | > 200 µM |
| CCOP(=O)(OCC)C(O)Cn1cc(Cn2cnc3c2c(=O)n(C)c(=O)n3C)nn1 (centres undefined) | > 200 µM | > 200 µM | > 200 µM |
| CCOP(=O)(OCC)C(O)Cn1cc(Cn2cnc3cc(C)c(C)cc32)nn1 (centres undefined) | > 200 µM | > 200 µM | > 200 µM |
| CCOP(=O)(OCC)C(O)Cn1cc(Cn2cc(C(C)=O)c3ccccc32)nn1 (centres undefined) | > 200 µM | > 200 µM | 21 µM |
| CCOP(=O)(OCC)C(O)Cn1cc(Cn2ccccc2=O)nn1 (centres undefined) | > 200 µM | > 200 µM | > 200 µM |
| CCOP(=O)(CC(O)Cn1cc(Cn2c(=O)n(C(=O)c3ccccc3)c(=O)c3ccccc32)nn1)OCC (centres undefined) | > 200 µM | > 200 µM | 72 µM |
| CCOP(=O)(CC(O)Cn1cc(Cn2ncc(=O)[nH]c2=O)nn1)OCC (centres undefined) | > 200 µM | > 200 µM | > 200 µM |
| CCOP(=O)(CC(O)Cn1cc(Cn2c(Cl)nc3c2c(=O)n(C)c(=O)n3C)nn1)OCC (centres undefined) | > 200 µM | > 200 µM | > 200 µM |
| CCOP(=O)(CC(O)Cn1cc(Cn2c(=O)c3c(ncn3C)n(C)c2=O)nn1)OCC (centres undefined) | > 200 µM | > 200 µM | > 200 µM |
| CCOP(=O)(CC(O)Cn1cc(Cn2cnc3c2c(=O)n(C)c(=O)n3C)nn1)OCC (centres undefined) | > 200 µM | > 200 µM | > 200 µM |
| CCOP(=O)(CC(O)Cn1cc(Cn2cnc3cc(C)c(C)cc32)nn1)OCC (centres undefined) | ≥ 150 µM | > 200 µM | 78 µM |
| CCOP(=O)(CC(O)Cn1cc(Cn2cc(C(C)=O)c3ccccc32)nn1)OCC (centres undefined) | 97 µM | > 200 µM | 43 µM |
| CCOP(=O)(CC(O)Cn1cc(Cn2ccccc2=O)nn1)OCC (centres undefined) | > 200 µM | > 200 µM | > 200 µM |
| CCOP(=O)(OCC)C(O)CCn1cc(Cn2cc(C)c(=O)[nH]c2=O)nn1 (centres undefined) | > 200 µM | > 200 µM | > 200 µM |
| CCOP(=O)(Cn1cc(Cn2cnc3cc(C)c(C)cc32)nn1)OCC | 42 µM | > 200 µM | 97 µM |
| CCOP(=O)(Cn1cc(Cn2cc(C(C)=O)c3ccccc32)nn1)OCC | 11 µM | 72 µM | 2.78 µM |
| CCOP(=O)(Cn1cc(Cn2ccccc2=O)nn1)OCC | > 200 µM | > 200 µM | > 200 µM |
| CCOP(=O)(CCn1cc(Cn2ncc(=O)[nH]c2=O)nn1)OCC | > 200 µM | > 200 µM | > 200 µM |
| CCOP(=O)(CCn1cc(Cn2c(Cl)nc3c2c(=O)n(C)c(=O)n3C)nn1)OCC | 200 µM | > 200 µM | > 200 µM |
| CCOP(=O)(CCn1cc(Cn2c(=O)c3c(ncn3C)n(C)c2=O)nn1)OCC | 159 µM | > 200 µM | > 200 µM |
| CCOP(=O)(CCn1cc(Cn2cnc3c2c(=O)n(C)c(=O)n3C)nn1)OCC | > 200 µM | > 200 µM | > 200 µM |
| CCOP(=O)(CCn1cc(Cn2cnc3cc(C)c(C)cc32)nn1)OCC | > 200 µM | ≥ 200 µM | 23.4 µM |
| CCOP(=O)(CCn1cc(Cn2cc(C(C)=O)c3ccccc32)nn1)OCC | 18 µM | 197 µM | 11.4 µM |

| SMILES | IC50 (HeLa) | IC50 (L1210) | IC50 (CCRF-CEM) |
| --- | --- | --- | --- |
| CCOP(=O)(CCn1cc(Cn2ccccc2=O)nn1)OCC | > 200 µM | > 200 µM | > 200 µM |
| CCOP(=O)(CCCn1cc(Cn2ncc(=O)[nH]c2=O)nn1)OCC | > 200 µM | > 200 µM | > 200 µM |
| CCOP(=O)(CCCn1cc(Cn2c(Cl)nc3c2c(=O)n(C)c(=O)n3C)nn1)OCC | > 200 µM | > 200 µM | > 200 µM |
| CCOP(=O)(CCCn1cc(Cn2c(=O)c3c(ncn3C)n(C)c2=O)nn1)OCC | > 200 µM | > 200 µM | > 200 µM |
| CCOP(=O)(CCCn1cc(Cn2cnc3c2c(=O)n(C)c(=O)n3C)nn1)OCC | > 200 µM | > 200 µM | > 200 µM |
| CCOP(=O)(CCCn1cc(Cn2cnc3cc(C)c(C)cc32)nn1)OCC | 101 µM | 189 µM | 14 µM |
| CCOP(=O)(CCCn1cc(Cn2cc(C(C)=O)c3ccccc32)nn1)OCC | 19 µM | 164 µM | 4.54 µM |
| CCOP(=O)(CCCn1cc(Cn2ccccc2=O)nn1)OCC | > 200 µM | > 200 µM | > 200 µM |
| CCOP(=O)(CCCCn1cc(Cn2cnc3c(N)ncnc32)nn1)OCC | > 200 µM | > 200 µM | > 200 µM |
| CCOP(=O)(CCCCn1cc(Cn2cc(C)c(=O)[nH]c2=O)nn1)OCC | > 200 µM | > 200 µM | > 200 µM |
| CCOP(=O)(CCCCn1cc(Cn2ccc(=O)[nH]c2=O)nn1)OCC | > 200 µM | > 200 µM | > 200 µM |
| CCOP(=O)(CCCCn1cc(Cn2ccc(NC(C)=O)nc2=O)nn1)OCC | > 200 µM | > 200 µM | > 200 µM |
| CCOP(=O)(CCCCn1cc(Cn2ncc(=O)[nH]c2=O)nn1)OCC | > 200 µM | > 200 µM | > 200 µM |
| CCOP(=O)(CCCCn1cc(Cn2c(Cl)nc3c2c(=O)n(C)c(=O)n3C)nn1)OCC | > 200 µM | > 200 µM | > 200 µM |
| CCOP(=O)(CCCCn1cc(Cn2c(=O)c3c(ncn3C)n(C)c2=O)nn1)OCC | > 200 µM | > 200 µM | > 200 µM |
| CCOP(=O)(CCCCn1cc(Cn2cnc3c2c(=O)n(C)c(=O)n3C)nn1)OCC | > 200 µM | > 200 µM | > 200 µM |
| CCOP(=O)(CCCCn1cc(Cn2cc(C(C)=O)c3ccccc32)nn1)OCC | > 200 µM | 200 µM | 12 µM |
| CCOP(=O)(Cn1cc(Cn2c(=O)n(C(=O)c3ccccc3)c(=O)c3ccccc32)nn1)OCC | ≥ 89 µM | > 200 µM | ≥ 72 µM |
| CCOP(=O)(Cn1cc(Cn2ncc(=O)[nH]c2=O)nn1)OCC | > 200 µM | > 200 µM | > 200 µM |
| CCOP(=O)(Cn1cc(Cn2c(Cl)nc3c2c(=O)n(C)c(=O)n3C)nn1)OCC | > 200 µM | > 200 µM | > 200 µM |
| CCOP(=O)(Cn1cc(Cn2c(=O)c3c(ncn3C)n(C)c2=O)nn1)OCC | ≥ 149 µM | > 200 µM | > 200 µM |
| CCOP(=O)(Cn1cc(Cn2cnc3c2c(=O)n(C)c(=O)n3C)nn1)OCC | > 200 µM | > 200 µM | > 200 µM |
